# Test results reported in ChEMBL document CHEMBL2380295, “Structure-activity studies on the side chain of a simplified analog of aplysiatoxin (aplog-1) with anti-proliferative activity” (Bioorg Med Chem, 2013).
# pKi: −log10 of the molar value.
# Experiments:
# [1] = Octanol-water partition coefficient, log P of the compound by HPLC analysis; type: physicochemical
# In short: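 log P was estimated from HPLC retention, with column dead time measured using unretained formamide.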
# [2] = target: T1, Protein kinase C delta type (Homo sapiens, UniProt Q05655); experiment: Inhibition of [3H]PDBu binding to PKCdelta-C1A domain peptide (unknown origin)
# In short: (§1)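 Competitive [3H]PDBu binding used 14 or 40 nM PKCδ C1 peptide and 20 nM [3H]PDBu (19.6 Ci/mmol), in 50 mM Tris-maleate (pH 7.4 at 4 °C) with 50 µg/mL phosphatidylserine, 3 mg/mL bovine γ-globulin and varied inhibitor concentrations. IC50 was taken as 50% inhibition of specific binding. Ki was derived by the Sharkey–Blumberg method.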
# [3] = Cytotoxicity against human Raji cells assessed as cell viability at 10^-6 M; type: cell-based; settings: read-out: Activity
# [4] = Cytotoxicity against human Raji cells assessed as cell viability at 10^-7 M; type: cell-based; settings: read-out: Activity
# Human gammaherpesvirus 4 [5] = experiment: Induction of EBV-early antigen expressed in human Raji cells at 10^-6 M after 48 hrs by immunofluorescence assay relative to control; type: organism-based; settings: human gammaherpesvirus 4, raji, 1 µM
# In short: (§2)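 Raji B-lymphoblastoid cells (5 × 10^5/mL) in RPMI 1640 with 10% FBS, with 4 mM sodium n-butyrate as synergist and test compound at 10^-7 or 10^-6 M (final DMSO 0.4%). Incubated 48 h at 37 °C under 5% CO2. Smears were stained by indirect immunofluorescence using NPC patient serum and FITC anti-human IgG. At least 500 cells counted; % EA-positive recorded; n = 3, SEM.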
# Human gammaherpesvirus 4 [6] = experiment: Induction of EBV-early antigen expressed in human Raji cells at 10^-7 M after 48 hrs by immunofluorescence assay relative to control; type: organism-based; settings: human gammaherpesvirus 4, raji, 0.1 µM; in short: as §2
# PC-3 = experiment: Growth inhibition of human PC3 cells after 48 hrs by sulforhodamine B assay; type: functional; settings: PC-3, 48 h
# In short: (§3)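 Yamori 39-line human cancer panel, NCI method with modifications. Cells plated in RPMI 1640 plus 5% FBS, attached overnight, then exposed 48 h to compound at 10^-8, 10^-7, 10^-6, 10^-5 and 10^-4 M. Sulforhodamine B staining read at 525 nm; % growth = 100[(T−T0)/(C−T0)] from duplicate-point averages, with T0 the time-zero absorbance. GI50 is the concentration giving 50.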
# DU-145 = experiment: Growth inhibition of human DU145 cells after 48 hrs by sulforhodamine B assay; type: functional; settings: DU-145, 48 h; in short: as §3
# MKN-74 = experiment: Growth inhibition of human MKN74 cells after 48 hrs by sulforhodamine B assay; type: functional; settings: MKN-74, 48 h; in short: as §3
# MKN-28 = experiment: Growth inhibition of human MKN28 cells after 48 hrs by sulforhodamine B assay; type: functional; settings: MKN-28, 48 h; in short: as §3
# MKN-45 = experiment: Growth inhibition of human MKN45 cells after 48 hrs by sulforhodamine B assay; type: functional; settings: MKN-45, 48 h; in short: as §3
# MKN-7 = experiment: Growth inhibition of human MKN7 cells after 48 hrs by sulforhodamine B assay; type: functional; settings: MKN-7, 48 h; in short: as §3
# St-4 = experiment: Growth inhibition of human St-4 cells after 48 hrs by sulforhodamine B assay; type: functional; settings: St-4, 48 h; in short: as §3
# [7] = Growth inhibition of human MKN1 cells after 48 hrs by sulforhodamine B assay; type: functional; settings: MKN-1, 48 h; in short: as §3
# [8] = Growth inhibition of human RXF631L cells after 48 hrs by sulforhodamine B assay; type: functional; settings: RXF 631, 48 h; in short: as §3
# ACHN = experiment: Growth inhibition of human ACHN cells after 48 hrs by sulforhodamine B assay; type: functional; in short: as §3
# OVCAR-8 = experiment: Growth inhibition of human OVCAR8 cells after 48 hrs by sulforhodamine B assay; type: functional; settings: OVCAR-8, 48 h; in short: as §3
# SK-OV-3 = experiment: Growth inhibition of human SKOV3 cells after 48 hrs by sulforhodamine B assay; type: functional; settings: SK-OV-3, 48 h; in short: as §3
# OVCAR-5 = experiment: Growth inhibition of human OVCAR5 cells after 48 hrs by sulforhodamine B assay; type: functional; settings: OVCAR-5, 48 h; in short: as §3
# OVCAR-3 = experiment: Growth inhibition of human OVCAR3 cells after 48 hrs by sulforhodamine B assay; type: functional; settings: OVCAR-3, 48 h; in short: as §3
# OVCAR-4 = experiment: Growth inhibition of human OVCAR4 cells after 48 hrs by sulforhodamine B assay; type: functional; settings: OVCAR-4, 48 h; in short: as §3
# DMS-114 = experiment: Growth inhibition of human DMS114 cells after 48 hrs by sulforhodamine B assay; type: functional; settings: DMS-114, 48 h; in short: as §3
# LOX IMVI = experiment: Growth inhibition of human LOXIMVI cells after 48 hrs by sulforhodamine B assay; type: functional; in short: as §3
# A549 = experiment: Growth inhibition of human A549 cells after 48 hrs by sulforhodamine B assay; type: functional; settings: A549, 48 h; in short: as §3
# DMS-273 = experiment: Growth inhibition of human DMS273 cells after 48 hrs by sulforhodamine B assay; type: functional; settings: DMS-273, 48 h; in short: as §3
# NCI-H460 = experiment: Growth inhibition of human NCI-H460 cells after 48 hrs by sulforhodamine B assay; type: functional; settings: NCI-H460, 48 h; in short: as §3
# NCI-H226 = experiment: Growth inhibition of human NCI-H226 cells after 48 hrs by sulforhodamine B assay; type: functional; settings: NCI-H226, 48 h; in short: as §3
# NCI-H522 = experiment: Growth inhibition of human NCI-H522 cells after 48 hrs by sulforhodamine B assay; type: functional; settings: NCI-H522, 48 h; in short: as §3
# HCT-116 = experiment: Growth inhibition of human HCT116 cells after 48 hrs by sulforhodamine B assay; type: functional; settings: HCT-116, 48 h; in short: as §3
# NCI-H23 = experiment: Growth inhibition of human NCI-H23 cells after 48 hrs by sulforhodamine B assay; type: functional; settings: NCI-H23, 48 h; in short: as §3
# HCT-15 = experiment: Growth inhibition of human HCT15 cells after 48 hrs by sulforhodamine B assay; type: functional; settings: HCT-15, 48 h; in short: as §3
# KM12 = experiment: Growth inhibition of human KM12 cells after 48 hrs by sulforhodamine B assay; type: functional; settings: KM12, 48 h; in short: as §3
# HT-29 = experiment: Growth inhibition of human HT-29 cells after 48 hrs by sulforhodamine B assay; type: functional; settings: HT-29, 48 h; in short: as §3
# SNB-78 = experiment: Growth inhibition of human SNB78 cells after 48 hrs by sulforhodamine B assay; type: functional; settings: SNB-78, 48 h; in short: as §3
# [9] = Growth inhibition of human HCC2998 cells after 48 hrs by sulforhodamine B assay; type: functional; settings: HCC 2998, 48 h; in short: as §3
# SF-539 = experiment: Growth inhibition of human SF539 cells after 48 hrs by sulforhodamine B assay; type: functional; settings: SF-539, 48 h; in short: as §3
# SNB-75 = experiment: Growth inhibition of human SNB75 cells after 48 hrs by sulforhodamine B assay; type: functional; settings: SNB-75, 48 h; in short: as §3
# SF-295 = experiment: Growth inhibition of human SF295 cells after 48 hrs by sulforhodamine B assay; type: functional; settings: SF-295, 48 h; in short: as §3
# U-251 = experiment: Growth inhibition of human U251 cells after 48 hrs by sulforhodamine B assay; type: functional; settings: U-251, 48 h; in short: as §3
# SF-268 = experiment: Growth inhibition of human SF268 cells after 48 hrs by sulforhodamine B assay; type: functional; settings: SF-268, 48 h; in short: as §3
# MCF7 = experiment: Growth inhibition of human MCF7 cells after 48 hrs by sulforhodamine B assay; type: functional; settings: MCF7, 48 h; in short: as §3
# MDA-MB-231 = experiment: Growth inhibition of human MDA-MB-231 cells after 48 hrs by sulforhodamine B assay; type: functional; settings: MDA-MB-231, 48 h; in short: as §3
# [10] = Growth inhibition of human BSY1 cells after 48 hrs by sulforhodamine B assay; type: functional; settings: BSY-1, 48 h; in short: as §3
# [11] = Growth inhibition of human HBC5 cells after 48 hrs by sulforhodamine B assay; type: functional; settings: HBC5, 48 h; in short: as §3
# [12] = Growth inhibition of human HBC4 cells after 48 hrs by sulforhodamine B assay; type: functional; settings: HBC4, 48 h; in short: as §3
# [13] = target: T1, Protein kinase C delta type; experiment: Inhibition of [3H]PDBu binding to PKCdelta-C1B domain peptide (unknown origin); in short: as §1
# T1 sequence (Q05655 whole entry, the tested form may be a part): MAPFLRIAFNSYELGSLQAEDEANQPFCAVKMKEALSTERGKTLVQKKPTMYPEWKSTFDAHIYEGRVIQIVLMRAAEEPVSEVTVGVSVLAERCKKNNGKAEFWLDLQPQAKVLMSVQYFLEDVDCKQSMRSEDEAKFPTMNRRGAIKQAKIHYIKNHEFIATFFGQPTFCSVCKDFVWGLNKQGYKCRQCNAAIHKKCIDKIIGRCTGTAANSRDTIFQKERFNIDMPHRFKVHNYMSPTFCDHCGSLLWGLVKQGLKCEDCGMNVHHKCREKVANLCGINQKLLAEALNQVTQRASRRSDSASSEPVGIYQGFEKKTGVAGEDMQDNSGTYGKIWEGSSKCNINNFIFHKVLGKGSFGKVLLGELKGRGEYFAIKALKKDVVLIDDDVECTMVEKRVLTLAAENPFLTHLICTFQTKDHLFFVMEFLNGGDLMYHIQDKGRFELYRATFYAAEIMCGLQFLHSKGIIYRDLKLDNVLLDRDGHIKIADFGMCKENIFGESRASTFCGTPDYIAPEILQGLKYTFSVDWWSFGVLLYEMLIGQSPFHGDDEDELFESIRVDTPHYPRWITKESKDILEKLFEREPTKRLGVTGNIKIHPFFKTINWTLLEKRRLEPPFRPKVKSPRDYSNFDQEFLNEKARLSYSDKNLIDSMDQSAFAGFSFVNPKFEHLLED
smiles,measurement,setting,value
CO[C@@H](CC[C@H](C)[C@H]1O[C@@]23C[C@H](OC(=O)C[C@H]([C@@H](C)O)OC(=O)C[C@](O)(O2)[C@H](C)CC3(C)C)[C@@H]1C)c1cc(O)ccc1Br [APLYSIATOXIN],logP,[1],5.4
CO[C@@H](CC[C@H](C)[C@H]1O[C@@]23C[C@H](OC(=O)C[C@H]([C@@H](C)O)OC(=O)C[C@](O)(O2)[C@H](C)CC3(C)C)[C@@H]1C)c1cccc(O)c1 [DEBROMOAPLYSIATOXIN],pKi,[2],8.01
CC1(C)CC[C@@H]2CC(=O)O[C@@H](CO)CC(=O)O[C@@H]3C[C@@H](CCCCc4cc(O)c(Br)cc4Br)O[C@@]1(C3)O2,viability at 1 µM,[3],40%
same,viability at 0.1 µM,[4],40%
same,Activity,Human gammaherpesvirus 4 [5],2.1%
same,Activity,Human gammaherpesvirus 4 [6],2%
same,GI50,PC-3,3.89 µM
same,GI50,DU-145,11.2 µM
same,GI50,MKN-74,11 µM
same,GI50,MKN-28,8.32 µM
same,GI50,MKN-45,3.72 µM
same,GI50,MKN-7,6.46 µM
same,GI50,St-4,1.29 µM
same,GI50,[7],10.2 µM
same,GI50,[8],14.5 µM
same,GI50,ACHN,5.75 µM
same,GI50,OVCAR-8,15.8 µM
same,GI50,SK-OV-3,15.8 µM
same,GI50,OVCAR-5,10 µM
same,GI50,OVCAR-3,6.17 µM
same,GI50,OVCAR-4,15.5 µM
same,GI50,DMS-114,13.5 µM
same,GI50,LOX IMVI,2.82 µM
same,GI50,A549,4.9 µM
same,GI50,DMS-273,10.7 µM
same,GI50,NCI-H460,1.23 µM
same,GI50,NCI-H226,15.1 µM
same,GI50,NCI-H522,13.8 µM
same,GI50,HCT-116,10.7 µM
same,GI50,NCI-H23,6.61 µM
same,GI50,HCT-15,13.8 µM
same,GI50,KM12,4.79 µM
same,GI50,HT-29,15.5 µM
same,GI50,SNB-78,12.9 µM
same,GI50,[9],0.891 µM
same,GI50,SF-539,10 µM
same,GI50,SNB-75,5.89 µM
same,GI50,SF-295,6.61 µM
same,GI50,U-251,11.7 µM
same,GI50,SF-268,12.6 µM
same,GI50,MCF7,12.3 µM
same,GI50,MDA-MB-231,2.95 µM
same,GI50,[10],4.57 µM
same,GI50,[11],14.1 µM
same,GI50,[12],0.224 µM
same,logP,[1],5
same,pKi,[2],7.03
same,pKi,[13],8.39
CCCCCCCCCCCCCC(=O)O[C@@H]1[C@@H](C)[C@@]2(O)[C@@H](C=C(CO)C[C@]3(O)C(=O)C(C)=C[C@@H]23)[C@@H]2C(C)(C)[C@]12OC(C)=O [PHORBOL MYRISTATE ACETATE],Activity,Human gammaherpesvirus 4 [5],31.5%
same,Activity,Human gammaherpesvirus 4 [6],29.4%
C[C@H]1[C@@H]2C[C@@]3(O[C@H](CCC3(C)C)CC(=O)O[C@@H](CO)CC(=O)O2)O[C@@H]1CCCCc1cccc(O)c1,pKi,[2],7.66
